Reference: PMC6456254 (ACS chemical neuroscience, 2018)

Assays:
[1] = test system: M1; conditions: cited from earlier work
[2] = test system: M2 and M4; conditions: cited from earlier work
[3] = Solubility in SGF; assay type: physicochemical; conditions: pH 1.6
[4] = Predicted hepatic clearance, human; assay type: in vitro ADME
[5] = Predicted hepatic clearance, rat; assay type: in vitro ADME
[6] = test system: M1; assay type: cell-based; conditions: high expressing recombinant cell lines, species not stated
[7] = test system: human M2−5; assay: PAM selectivity versus human M2-5; assay type: cell-based; conditions: read-out: EC50 vs human M2−5
[8] = Fraction unbound in rat plasma; assay type: in vitro ADME
[9] = In vivo rat PK
[10] = Fraction unbound in human plasma; assay type: in vitro ADME
[11] = biological target: T1, rat M1 (Rattus norvegicus, UniProt P08482); assay: Rat M1 functional assay in high expressing M1 cell line; assay type: cell-based; conditions: rat M1, up to 30 μM
T1 sequence (P08482 1-460): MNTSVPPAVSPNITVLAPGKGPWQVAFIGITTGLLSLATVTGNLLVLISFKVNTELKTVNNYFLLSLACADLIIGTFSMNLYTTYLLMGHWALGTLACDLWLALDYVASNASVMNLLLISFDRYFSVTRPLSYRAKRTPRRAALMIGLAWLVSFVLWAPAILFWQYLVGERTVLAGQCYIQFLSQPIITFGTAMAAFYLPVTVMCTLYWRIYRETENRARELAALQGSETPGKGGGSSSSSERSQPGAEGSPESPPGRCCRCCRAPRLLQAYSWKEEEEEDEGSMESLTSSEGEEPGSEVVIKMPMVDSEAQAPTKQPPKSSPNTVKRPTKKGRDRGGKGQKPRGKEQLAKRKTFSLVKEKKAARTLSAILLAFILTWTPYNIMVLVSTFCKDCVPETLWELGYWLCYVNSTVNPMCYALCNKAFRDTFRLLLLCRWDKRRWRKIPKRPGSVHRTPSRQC
Outline: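 Calcium mobilization in CHO cells expressing rat M1. Agonist mode adds no exogenous acetylcholine, and EC50 is derived from the response. PAM mode is run with a fixed EC20 concentration of acetylcholine. Values are means from three independent experiments, each performed in triplicate.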

COc1ccc(Cn2cc(C(=O)O)c(=O)c3ccccc32)cc1 [compound 1, BQCA]
mode of M1 pharmacology [1]: highly potent and robust M1 ago-PAM

O=C1C(=O)N(Cc2ccc(Br)cc2)c2ccccc21 [compound 9, VU0119498]
M1 agonist activity ([1]; HTS hit): virtually no detectable M1 agonist activity
activity at M2 and M4 [2]: inactive

VU0451725 [compound 10]
solubility [3]: < 5 µg/mL

VU6005877 [24c]
predicted hepatic clearance, human CLhep [4]: 13.6 mL/min/kg
predicted hepatic clearance, rat CLhep [5]: 31.7 mL/min/kg
M1 agonism [6]: devoid of M1 agonism
EC50 [7]: > 30 µM
fraction unbound in plasma, rat fu [8]: 0.016
CLp [9]: 7.3 mL/min/kg
fraction unbound in plasma, human fu [10]: 0.01
agonist activity in high-expressing M1 cell line [11]: no agonist activity
